Measured values taken from ChEMBL document CHEMBL4673384, “Studying Histone Deacetylase Inhibition and Apoptosis Induction of Psammaplin A Monomers with Modified Thiol Group” (ACS Med Chem Lett, 2021).
Activity calls are given as the source filed them. The rule behind the calls is not given here.

Columns and labels:
[1] = Antitumor activity against mouse LL/2 cells inoculated in C57BL/6J mouse assessed as tumor growth inhibition at 25 mg/kg, ip administered for 12 days; format: functional, Lewis lung carcinoma; design: scale not given: the % may be the effect or the level left; settings: time 12 day
A549 = test: Antiproliferative activity against human A549 cells assessed as cell growth inhibition incubated for 96 hrs by MTT assay; format: functional
[2] = Toxicity in mouse LL/2 cells inoculated C57BL/6J mouse assessed as effect on body weight by measuring initial body weight at 25 mg/kg, ip administered for 12 days measured for every 2 days (reference value: 18.4 +/- 0.4 g); format: organism-based; settings: in vivo, 288 h, time 12 day
[3] = Toxicity in mouse LL/2 cells inoculated C57BL/6J mouse assessed as effect on body weight by measuring end body weight at 25 mg/kg, ip administered for 12 days and measured for every 2 days (reference value: 18.1 +/- 0.2 g); format: organism-based; settings: in vivo, 288 h, time 12 day
Histone deacetylase 1 = Histone deacetylase 1 (Homo sapiens, UniProt Q13547); test: Inhibition of recombinant full length C-terminal FLAG/His-tagged human HDAC1 expressed in baculovirus infected Sf9 cells using Boc-Lys(Ac)-AMC as substrate preincubated for 15 mins followed by substrate addition and measured after 60 mins by fluorescence based assay
HL-60 [4] = test: Growth inhibition of human HL-60 cells after 72 hrs by trypan blue dye based assay; format: functional; settings: for GI50: Homo sapiens, HL-60
Method in brief: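 HL-60 leukemia cells were exposed to compound for 72 h. Growth inhibition is reported as IG50 (half the growth inhibition concentration), as means plus SD of three independent experiments.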

Histone deacetylase 2 [5] = biological target: T1, Histone deacetylase 2 (Homo sapiens, UniProt Q92769); test: Inhibition of recombinant full length C-terminal FLAG-tagged human HDAC2 expressed in baculovirus infected Sf9 cells using Boc-Lys(Ac)-AMC as substrate preincubated for 15 mins followed by substrate addition and measured after 60 mins by fluorescence based assay
[6] = Antiproliferative activity against mouse LL/2 cells assessed as cell growth inhibition incubated for 96 hrs by MTT assay; format: functional, Lewis lung carcinoma
MCF7 = test: Antiproliferative activity against human MCF7 cells assessed as cell growth inhibition incubated for 96 hrs by MTT assay; format: functional
[7] = Antitumor activity against mouse LL/2 cells inoculated in C57BL/6J mouse assessed as reduction of tumor weight at 25 mg/kg, ip administered for 12 days measured at day 14 (reference value: 0.98 +/- 0.07 g); format: functional, Lewis lung carcinoma; settings: time 12 day
[8] = biological target: T2, Protein deacetylase HDAC6 (Homo sapiens, UniProt Q9UBN7); test: Inhibition of recombinant full length C-terminal FLAG-tagged human HDAC6 expressed in baculovirus infected Sf9 cells using Boc-Lys(Ac)-AMC as substrate preincubated for 15 mins followed by substrate addition and measured after 60 mins by fluorescence based assay
T2 sequence (Q9UBN7 whole entry): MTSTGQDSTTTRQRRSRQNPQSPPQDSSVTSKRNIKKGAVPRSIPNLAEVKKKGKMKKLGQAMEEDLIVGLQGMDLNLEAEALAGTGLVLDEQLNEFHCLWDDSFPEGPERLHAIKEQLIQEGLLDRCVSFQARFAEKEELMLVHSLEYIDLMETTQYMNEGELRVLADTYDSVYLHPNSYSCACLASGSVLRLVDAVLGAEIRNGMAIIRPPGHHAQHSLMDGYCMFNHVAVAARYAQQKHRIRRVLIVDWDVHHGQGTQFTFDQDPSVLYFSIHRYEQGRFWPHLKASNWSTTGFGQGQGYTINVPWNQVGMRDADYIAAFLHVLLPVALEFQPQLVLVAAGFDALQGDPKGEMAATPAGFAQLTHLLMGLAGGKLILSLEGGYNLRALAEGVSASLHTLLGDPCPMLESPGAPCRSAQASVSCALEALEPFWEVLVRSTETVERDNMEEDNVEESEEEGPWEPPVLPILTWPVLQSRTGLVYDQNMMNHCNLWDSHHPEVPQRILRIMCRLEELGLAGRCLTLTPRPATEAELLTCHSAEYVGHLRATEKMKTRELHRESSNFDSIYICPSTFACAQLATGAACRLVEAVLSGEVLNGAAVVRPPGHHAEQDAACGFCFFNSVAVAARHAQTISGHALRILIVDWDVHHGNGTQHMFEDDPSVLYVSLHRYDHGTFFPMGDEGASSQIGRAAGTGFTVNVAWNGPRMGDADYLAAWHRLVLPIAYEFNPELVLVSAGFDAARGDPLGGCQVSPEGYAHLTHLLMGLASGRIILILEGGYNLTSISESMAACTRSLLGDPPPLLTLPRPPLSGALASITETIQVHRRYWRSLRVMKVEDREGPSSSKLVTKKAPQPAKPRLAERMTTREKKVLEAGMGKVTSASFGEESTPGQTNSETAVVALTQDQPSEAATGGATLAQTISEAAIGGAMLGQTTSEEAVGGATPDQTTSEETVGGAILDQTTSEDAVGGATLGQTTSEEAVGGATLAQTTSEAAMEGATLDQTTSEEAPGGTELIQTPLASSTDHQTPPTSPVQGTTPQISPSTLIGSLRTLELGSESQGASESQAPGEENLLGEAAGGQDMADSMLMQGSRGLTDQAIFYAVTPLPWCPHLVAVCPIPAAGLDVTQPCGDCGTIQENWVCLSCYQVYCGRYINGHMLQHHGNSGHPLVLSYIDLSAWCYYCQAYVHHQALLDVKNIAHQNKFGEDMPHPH

[9] = biological target: Histone deacetylase 3/Nuclear receptor corepressor 2 (HDAC3/NCoR2) (Homo sapiens, UniProt O15379); test: Inhibition of C-terminal His-tagged recombinant human HDAC3 (1 to 428 residues)/N-terminal GST-tagged recombinant human NCoR2 (395 to 489 residues) co-expressed in baculovirus infected Sf9 cells using Boc-Lys(Ac)-AMC as substrate preincubated for 15 mins followed by substrate addition and measured after 60 mins by fluorescence based assay
HCT-116 = test: Antiproliferative activity against human HCT-116 cells assessed as cell growth inhibition incubated for 96 hrs by MTT assay; format: functional
HL-60 [10] = test: Induction of apoptosis in human HL-60 cells assessed as cleavage of caspase-9 at 0.5 to 8 uM after 24 hrs Western blot analysis; format: functional, cell-based; settings: dose 0.5-8 µM
Method in brief: (§1)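 HL-60 cells were treated for 24 h at the indicated concentrations, then analysed by Western blot. Blots were probed for cleavage of PARP and caspase-3, -8 and -9. Ac-H3, Ac-α-tubulin and β-actin were also detected, with β-actin as the loading reference.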

Histone deacetylase 2 [11] = biological target: T1, Histone deacetylase 2; test: Inhibition of HDAC2 in human HL-60 cells assessed as increase in Ac-H3 level at 0.5 to 8 uM incubated for 24 hrs by Western blot analysis; format: cell-based; settings: dose 0.5-8 µM
Method in brief: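 Compound given to HL-60 cells for 24 h at the stated concentrations, then lysed. Acetyl-histone H3 and acetyl-α-tubulin levels were read by Western blot, with total H3, α-tubulin or β-actin as references.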

HL-60 [12] = test: Induction of apoptosis in human HL-60 cells assessed as late apoptotic cells at 2 uM incubated for 24 hrs by propidium iodide and annexin-V FITC staining based FACS analysis (reference value: 4.2 %); format: functional
HL-60 [13] = test: Induction of apoptosis in human HL-60 cells assessed as cleavage of caspase-8 at 0.5 to 8 uM after 24 hrs Western blot analysis; format: functional, cell-based; settings: dose 0.5-8 µM; method in brief: as §1
HL-60 [14] = test: Induction of apoptosis in human HL-60 cells assessed as viable cells at 4 uM incubated for 24 hrs by propidium iodide and annexin-V FITC staining based FACS analysis (reference value: 92.05 %); format: functional; settings: read-out: Activity

Sequence of Histone deacetylase 1 (Q13547 whole entry): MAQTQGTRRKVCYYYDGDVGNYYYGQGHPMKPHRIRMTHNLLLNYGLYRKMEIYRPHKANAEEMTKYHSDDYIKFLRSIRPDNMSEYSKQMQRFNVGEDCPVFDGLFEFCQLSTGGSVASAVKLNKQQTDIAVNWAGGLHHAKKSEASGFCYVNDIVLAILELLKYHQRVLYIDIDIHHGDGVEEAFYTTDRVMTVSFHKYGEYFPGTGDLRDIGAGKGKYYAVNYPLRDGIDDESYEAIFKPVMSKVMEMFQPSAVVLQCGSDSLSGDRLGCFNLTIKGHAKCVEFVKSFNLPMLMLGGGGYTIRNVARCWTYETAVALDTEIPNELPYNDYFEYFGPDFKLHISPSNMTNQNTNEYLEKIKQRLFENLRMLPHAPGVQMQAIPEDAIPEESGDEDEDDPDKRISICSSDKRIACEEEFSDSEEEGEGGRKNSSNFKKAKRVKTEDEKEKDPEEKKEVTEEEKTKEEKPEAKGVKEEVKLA
T1 sequence (Q92769 whole entry): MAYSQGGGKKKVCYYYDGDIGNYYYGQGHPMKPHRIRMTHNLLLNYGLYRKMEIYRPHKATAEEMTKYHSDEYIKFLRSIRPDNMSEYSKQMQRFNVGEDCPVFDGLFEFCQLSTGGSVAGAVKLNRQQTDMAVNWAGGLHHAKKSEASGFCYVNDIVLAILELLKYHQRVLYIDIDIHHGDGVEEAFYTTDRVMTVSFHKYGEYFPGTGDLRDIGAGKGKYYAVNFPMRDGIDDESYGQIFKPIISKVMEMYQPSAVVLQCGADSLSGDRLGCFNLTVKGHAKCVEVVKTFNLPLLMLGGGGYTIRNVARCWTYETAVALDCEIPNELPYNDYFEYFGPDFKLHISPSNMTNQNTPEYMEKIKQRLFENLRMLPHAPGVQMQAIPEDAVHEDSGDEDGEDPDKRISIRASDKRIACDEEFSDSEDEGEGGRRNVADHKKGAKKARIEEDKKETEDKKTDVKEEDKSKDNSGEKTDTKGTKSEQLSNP
Sequence of Histone deacetylase 3/Nuclear receptor corepressor 2 (HDAC3/NCoR2) (O15379 whole entry, the tested form may be a part): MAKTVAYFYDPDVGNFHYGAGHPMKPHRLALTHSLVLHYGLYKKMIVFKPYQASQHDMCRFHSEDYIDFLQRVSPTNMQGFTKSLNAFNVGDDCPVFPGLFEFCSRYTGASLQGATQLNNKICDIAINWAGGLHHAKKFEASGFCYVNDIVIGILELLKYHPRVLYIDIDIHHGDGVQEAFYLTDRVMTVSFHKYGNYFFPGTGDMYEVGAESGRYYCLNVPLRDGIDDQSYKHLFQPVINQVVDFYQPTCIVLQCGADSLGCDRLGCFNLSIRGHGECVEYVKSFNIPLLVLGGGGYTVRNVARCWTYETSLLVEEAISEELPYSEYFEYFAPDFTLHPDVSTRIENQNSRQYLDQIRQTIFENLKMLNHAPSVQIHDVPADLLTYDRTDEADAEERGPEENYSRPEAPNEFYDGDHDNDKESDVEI
Sequence of Histone deacetylase 3/Nuclear receptor corepressor 2 (HDAC3/NCoR2) (Q9Y618 whole entry, further chain, the tested form may be a part): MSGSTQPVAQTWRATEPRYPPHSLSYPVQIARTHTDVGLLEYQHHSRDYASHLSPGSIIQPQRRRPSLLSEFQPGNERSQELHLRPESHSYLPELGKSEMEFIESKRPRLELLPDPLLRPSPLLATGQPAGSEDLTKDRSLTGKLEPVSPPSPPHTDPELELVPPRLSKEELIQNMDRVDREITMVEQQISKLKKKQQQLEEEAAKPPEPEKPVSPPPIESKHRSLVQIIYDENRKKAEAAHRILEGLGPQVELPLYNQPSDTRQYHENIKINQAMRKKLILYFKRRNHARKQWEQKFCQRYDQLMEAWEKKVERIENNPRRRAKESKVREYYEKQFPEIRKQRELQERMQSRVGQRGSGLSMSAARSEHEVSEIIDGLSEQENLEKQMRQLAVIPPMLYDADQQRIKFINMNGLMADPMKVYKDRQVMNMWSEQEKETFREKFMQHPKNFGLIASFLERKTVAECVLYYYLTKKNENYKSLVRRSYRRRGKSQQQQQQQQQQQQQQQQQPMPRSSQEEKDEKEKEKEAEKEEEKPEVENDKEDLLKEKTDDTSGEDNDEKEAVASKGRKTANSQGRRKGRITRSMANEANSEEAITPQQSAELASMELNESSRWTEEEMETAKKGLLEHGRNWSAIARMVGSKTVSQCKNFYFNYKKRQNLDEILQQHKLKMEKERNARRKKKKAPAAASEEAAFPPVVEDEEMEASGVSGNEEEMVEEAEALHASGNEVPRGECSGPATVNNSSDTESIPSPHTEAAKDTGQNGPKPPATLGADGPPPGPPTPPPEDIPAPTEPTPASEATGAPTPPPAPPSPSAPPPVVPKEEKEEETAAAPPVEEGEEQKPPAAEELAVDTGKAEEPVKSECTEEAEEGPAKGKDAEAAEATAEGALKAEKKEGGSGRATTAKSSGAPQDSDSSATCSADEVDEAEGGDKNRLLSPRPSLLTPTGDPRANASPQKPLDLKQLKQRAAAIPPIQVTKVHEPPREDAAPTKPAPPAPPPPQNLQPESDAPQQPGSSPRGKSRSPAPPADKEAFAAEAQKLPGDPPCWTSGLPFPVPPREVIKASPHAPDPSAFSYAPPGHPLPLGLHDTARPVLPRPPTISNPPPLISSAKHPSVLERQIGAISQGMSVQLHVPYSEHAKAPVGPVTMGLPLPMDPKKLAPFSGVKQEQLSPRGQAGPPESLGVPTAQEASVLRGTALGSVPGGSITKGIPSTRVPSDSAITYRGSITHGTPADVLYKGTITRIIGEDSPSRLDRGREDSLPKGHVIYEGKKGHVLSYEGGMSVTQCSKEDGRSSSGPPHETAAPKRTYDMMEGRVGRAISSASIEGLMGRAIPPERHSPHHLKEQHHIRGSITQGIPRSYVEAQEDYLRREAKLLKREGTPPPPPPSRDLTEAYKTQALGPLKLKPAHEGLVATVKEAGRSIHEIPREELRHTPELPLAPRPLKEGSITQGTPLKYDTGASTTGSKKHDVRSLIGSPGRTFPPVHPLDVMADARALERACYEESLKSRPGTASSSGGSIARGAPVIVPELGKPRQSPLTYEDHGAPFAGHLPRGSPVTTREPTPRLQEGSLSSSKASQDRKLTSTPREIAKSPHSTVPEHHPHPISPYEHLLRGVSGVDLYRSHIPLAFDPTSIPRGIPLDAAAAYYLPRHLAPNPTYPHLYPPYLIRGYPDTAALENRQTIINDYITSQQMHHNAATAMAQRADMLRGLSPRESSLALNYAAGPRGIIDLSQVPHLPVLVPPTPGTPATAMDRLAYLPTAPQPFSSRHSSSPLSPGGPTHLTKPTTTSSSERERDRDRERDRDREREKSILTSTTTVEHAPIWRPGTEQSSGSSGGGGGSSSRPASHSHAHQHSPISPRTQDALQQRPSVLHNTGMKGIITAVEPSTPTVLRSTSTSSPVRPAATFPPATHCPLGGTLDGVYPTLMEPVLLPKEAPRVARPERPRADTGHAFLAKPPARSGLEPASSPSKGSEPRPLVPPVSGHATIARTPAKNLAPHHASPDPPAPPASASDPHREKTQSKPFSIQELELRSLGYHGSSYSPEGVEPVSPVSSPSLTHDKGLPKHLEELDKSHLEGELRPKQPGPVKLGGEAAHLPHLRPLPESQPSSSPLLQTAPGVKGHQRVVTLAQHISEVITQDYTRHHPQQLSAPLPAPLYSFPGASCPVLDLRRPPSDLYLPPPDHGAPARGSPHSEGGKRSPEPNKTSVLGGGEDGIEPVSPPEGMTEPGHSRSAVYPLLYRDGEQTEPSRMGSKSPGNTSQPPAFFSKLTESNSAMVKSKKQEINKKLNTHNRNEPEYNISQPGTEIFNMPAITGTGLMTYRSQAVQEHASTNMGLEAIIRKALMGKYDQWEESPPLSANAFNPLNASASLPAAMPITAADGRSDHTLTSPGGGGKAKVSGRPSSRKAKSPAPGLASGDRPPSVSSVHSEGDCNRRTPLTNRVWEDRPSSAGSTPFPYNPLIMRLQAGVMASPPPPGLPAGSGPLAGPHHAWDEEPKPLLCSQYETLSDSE

| IC50 (Histone deacetylase 1) | IC50 (Histone deacetylase 2 [5]) | IC50 [8] | IC50 [9] | inhibition (Histone deacetylase 2 [11]) | GI50 (HL-60 [4]) | Compound | Activity [1] | IG50 (A549) | Activity [2] | Activity [3] | IG50 (HL-60 [4]) | IG50 [6] | IG50 (MCF7) | Activity [7] | IG50 (HCT-116) | Activity (HL-60 [10]) | Activity (HL-60 [12]) | Activity (HL-60 [13]) | viability at 4 µM (HL-60 [14]) |
| --- | --- | --- | --- | --- | --- | --- | --- | --- | --- | --- | --- | --- | --- | --- | --- | --- | --- | --- | --- |
| 18 nM | 33 nM | 96 nM | 20 nM |  |  | O=C(CCNC(=O)/C(Cc1ccc(O)c(Br)c1)=N/O)NO | 54.68% | 1.1 µM | 18.9 g | 18.4 g | 0.57 µM | 5 µM | 1.09 µM | 0.45 g | 0.9 µM |  |  |  |  |
| 8 nM | 33 nM | 311 nM | 12.4 nM | Active | 370 nM | O=C(NCCSSCCNC(=O)/C(Cc1ccc(O)c(Br)c1)=N/O)/C(Cc1ccc(O)c(Br)c1)=N/O [PSAMMAPLIN A] | 66.04% | 2.9 µM | 18.2 g | 18.4 g |  | 2.64 µM | 4.14 µM | 0.34 g | 2.3 µM | Active | 24.9% | Active | 66.2% |
| 52 nM | 210 nM | 960 nM | 120 nM | Active | 680 nM | O=C(NCCS)/C(Cc1ccc(O)c(Br)c1)=N/O | 55.99% | 10.7 µM | 18.5 g | 18.3 g |  | 3.9 µM | 17 µM | 0.48 g | 5.9 µM | Active | 3.7% | Active | 93.3% |
